Active and inactive are the calls of the source. No cut-off for these calls is given here.
Experiments:
[1] = Antioxidant activity assessed as inhibition of ABTS free radical generation at 17 uM after 20 mins by UV spectrophotometric analysis relative to control; assay type: functional
In short: (§1)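 ABTS radical cation formed by mixing ABTS diammonium salt (96 mg) and potassium persulfate (33 mg) in 25 mL 0.1 M phosphate buffer pH 7.0, then left in the dark at room temperature for 16 h before use. Samples made fresh as 2 mM stocks in methanol/phosphate buffer 1:1 and assayed in triplicate. Absorbance read at 734 nm; %I = (A_blank − A_sample)/A_blank.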

[2] = Antioxidant activity assessed as inhibition of ABTS free radical generation after 20 mins by UV spectrophotometric analysis relative to control; assay type: functional; in short: as §1
[3] = Antioxidant activity assessed as inhibition of ABTS free radical generation at 33 uM after 20 mins by UV spectrophotometric analysis relative to control; assay type: functional
In short: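 ABTS radical cation was generated from ABTS diammonium salt and potassium persulfate in 0.1 M phosphate buffer, pH 7.0, and left in the dark at room temperature for 16 h before use. Sample stocks (2 mM) were freshly prepared in methanol/phosphate buffer 1:1 and tested in triplicate. Absorbance was read at 734 nm, with inhibition calculated as %I = (A_blank − A_sample)/A_blank.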

[4] = target: Glutamate receptor ionotropic, NMDA 2B (Rattus norvegicus, UniProt Q00960); experiment: Displacement of [3H]-ifenprodil from Wistar rat cerebral cortex GluN2B after 120 mins; assay type: tissue-based
In short: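 Membranes from cerebral cortices of male Wistar-derived rats (175 g) prepared in Tris–HCl pH 7.4. A 5 mg aliquot was incubated with 2 nM [3H]ifenprodil plus 5 μM GBR-12909, which blocks non-polyamine-sensitive sites, for 120 min at 4 °C. Nonspecific binding defined with 10 μM ifenprodil. Membranes filtered, washed and counted. Three test concentrations run in duplicate.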

Chain of Glutamate receptor ionotropic, NMDA 2B (Q00960 whole entry): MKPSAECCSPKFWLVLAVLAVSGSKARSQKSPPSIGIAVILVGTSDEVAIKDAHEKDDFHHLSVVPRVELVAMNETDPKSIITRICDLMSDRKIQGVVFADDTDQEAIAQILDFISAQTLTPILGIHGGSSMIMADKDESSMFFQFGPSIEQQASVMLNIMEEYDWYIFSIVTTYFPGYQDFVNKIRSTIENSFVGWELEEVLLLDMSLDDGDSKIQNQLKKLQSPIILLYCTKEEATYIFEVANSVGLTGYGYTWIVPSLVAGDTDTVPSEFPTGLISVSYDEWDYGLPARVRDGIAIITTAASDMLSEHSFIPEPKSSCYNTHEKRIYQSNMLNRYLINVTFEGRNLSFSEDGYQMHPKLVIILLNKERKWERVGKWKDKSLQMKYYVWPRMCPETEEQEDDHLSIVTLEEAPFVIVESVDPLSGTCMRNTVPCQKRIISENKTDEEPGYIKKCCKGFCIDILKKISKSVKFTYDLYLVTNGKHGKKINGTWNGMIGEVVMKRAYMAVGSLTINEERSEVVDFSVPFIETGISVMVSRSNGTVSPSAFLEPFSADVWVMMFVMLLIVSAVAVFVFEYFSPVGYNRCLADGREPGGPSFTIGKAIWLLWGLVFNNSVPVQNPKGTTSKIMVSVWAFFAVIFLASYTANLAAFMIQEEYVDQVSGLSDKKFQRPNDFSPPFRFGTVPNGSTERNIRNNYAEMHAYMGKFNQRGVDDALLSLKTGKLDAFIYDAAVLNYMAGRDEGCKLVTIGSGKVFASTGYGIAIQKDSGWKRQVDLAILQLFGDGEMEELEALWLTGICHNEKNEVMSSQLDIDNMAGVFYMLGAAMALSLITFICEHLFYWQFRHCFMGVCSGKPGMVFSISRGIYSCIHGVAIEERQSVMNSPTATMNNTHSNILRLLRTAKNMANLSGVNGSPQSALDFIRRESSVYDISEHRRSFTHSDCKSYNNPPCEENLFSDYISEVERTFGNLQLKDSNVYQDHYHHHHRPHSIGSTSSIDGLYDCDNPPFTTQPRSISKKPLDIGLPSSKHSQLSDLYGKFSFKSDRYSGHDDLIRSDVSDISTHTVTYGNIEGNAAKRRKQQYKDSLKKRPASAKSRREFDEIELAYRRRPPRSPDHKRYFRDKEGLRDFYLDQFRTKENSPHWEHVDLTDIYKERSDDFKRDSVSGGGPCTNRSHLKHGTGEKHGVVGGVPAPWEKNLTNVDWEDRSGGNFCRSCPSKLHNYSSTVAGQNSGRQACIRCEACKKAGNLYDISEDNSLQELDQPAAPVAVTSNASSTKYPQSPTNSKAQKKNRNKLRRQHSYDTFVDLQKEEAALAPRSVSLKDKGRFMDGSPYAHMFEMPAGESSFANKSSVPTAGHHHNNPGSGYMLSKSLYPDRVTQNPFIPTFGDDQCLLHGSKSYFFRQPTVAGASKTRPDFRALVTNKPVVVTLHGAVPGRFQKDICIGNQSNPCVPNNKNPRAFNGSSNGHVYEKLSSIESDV

O=C(CN1CCC(Cc2ccccc2)CC1)c1c[nH]c2ccc(O)cc12
inhibition [1]: > 92.1% | inhibition [2]: Dose-dependent effect

O=C(C(=O)N1CCC(Cc2ccccc2)CC1)c1c[nH]c2cc(O)ccc12
inhibition [1]: 70.7% | inhibition [2]: Dose-dependent effect

O=C(O)/C=C/c1ccc(O)c(O)c1
inhibition [1]: 71.5%

O=C(O)c1cc(O)c(O)c(O)c1
inhibition [1]: > 94.1%

O=C(C(=O)N1CCC(Cc2ccccc2)CC1)c1c[nH]c2ccc(O)cc12
inhibition [1]: 80.1% | inhibition [2]: Dose-dependent effect

COc1ccc2[nH]ccc2c1
inhibition [1]: inactive | inhibition [3]: 47.6%

O=C(CN1CCC(Cc2ccccc2)CC1)c1c[nH]c2cc(O)ccc12
inhibition [1]: > 93.9% | inhibition [2]: Dose-dependent effect

O=C(NC1CCN(CC(=O)c2c[nH]c3ccc(O)cc23)CC1)c1ccc(O)c(O)c1
inhibition [1]: > 94.1% | inhibition [2]: Dose-dependent effect | IC50 [4]: 660 nM

c1ccc2[nH]ccc2c1
inhibition [1]: inactive | inhibition [3]: 25%

Reference: ChEMBL document CHEMBL2412984, “Indole derivatives as dual-effective agents for the treatment of neurodegenerative diseases: synthesis, biological evaluation, and molecular modeling studies” (Bioorg Med Chem, 2013)
